# Reference: ChEMBL document CHEMBL1145518, “Potent immune-modulating and anticancer effects of NKT cell stimulatory glycolipids” (2007)
# Activity calls are given as the source filed them. The calls are words filed in the database; no cut-off is given here.
# Key:
# dendritic [1] = test: Activation of TCR in human immature dendritic cells assessed as increase in CD3epsilon phosphorylation; type: cell-based
# Procedure, shortened: (§1)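 Human HeLa, HeLa-CD1d or autologous immature DCs were loaded with glycolipid at 10 μg/ml, or DMSO, for 2 h. Then 3 × 10^5 naïve CD161+/CD3+ NKT cells were added; these were bead-isolated and kept in 100 units/ml IL-2. After 5–10 min the cells were washed and lysed at 4°C. Phospho-CD3ε, ERK1/2 (Thr-185/Tyr-187) and CREB (Ser-133) were read by Luminex bead assay as median fluorescence normalized to total protein, expressed as fold over 1% DMSO.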
# [2] = Induction of IL8 secretion in human CD161+ CD3+ NKT cells at 10 ug/ml after 18 hrs relative to basal level; type: functional
# Procedure, shortened: (§2)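 Human Vα24i NKT cell lines were expanded for 10 days on irradiated (3,000 rad) autologous immature DCs with 10 units/ml IL-2. The cells (1 × 10^5) were cocultured with 5 × 10^4 irradiated immature CD14+ DCs plus glycolipid at 10 μg/ml. Supernatants were collected at 18 h and read on a 22-plex Luminex bead panel. Triplicates, mean ± SD.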
# HeLa [3] = test: Activation of TCR in human HeLa cells overexpressing CD1d assessed as increase in ERK1/2 phosphorylation; type: cell-based; procedure, shortened: as §1
# [4] = Induction of IL3 secretion in human CD161+ CD3+ NKT cells at 10 ug/ml after 18 hrs relative to basal level; type: functional; procedure, shortened: as §2
# [5] = Induction of RANTES secretion in human CD161+ CD3+ NKT cells at 10 ug/ml after 18 hrs relative to basal level; type: functional; procedure, shortened: as §2
# [6] = Induction of IFN-gamma secretion in human CD161+ CD3+ NKT cells at 10 ug/ml after 18 hrs relative to basal level; type: functional; procedure, shortened: as §2
# dendritic [7] = test: Activation of TCR in human immature dendritic cells assessed as increase in ERK1/2 phosphorylation; type: cell-based; procedure, shortened: as §1
# [8] = Induction of IL10 secretion in human CD161+ CD3+ NKT cells at 10 ug/ml after 18 hrs relative to basal level; type: functional; procedure, shortened: as §2
# [9] = Induction of IL12p40 secretion in human CD161+ CD3+ NKT cells at 10 ug/ml after 18 hrs relative to basal level; type: functional; procedure, shortened: as §2
# [10] = Induction of MCP1 secretion in human CD161+ CD3+ NKT cells at 10 ug/ml after 18 hrs relative to basal level; type: functional; procedure, shortened: as §2
# [11] = Induction of MIPalpha secretion in human CD161+ CD3+ NKT cells at 10 ug/ml after 18 hrs relative to basal level; type: functional; procedure, shortened: as §2
# [12] = Induction of IL12p70 secretion in human CD161+ CD3+ NKT cells at 10 ug/ml after 18 hrs relative to basal level; type: functional; procedure, shortened: as §2
# [13] = Induction of IL6 secretion in human CD161+ CD3+ NKT cells at 10 ug/ml after 18 hrs relative to basal level; type: functional; procedure, shortened: as §2
# [14] = Induction of IL2 secretion in human CD161+ CD3+ NKT cells at 10 ug/ml after 18 hrs relative to basal level; type: functional; procedure, shortened: as §2
# [15] = Induction of IL15 secretion in human CD161+ CD3+ NKT cells at 10 ug/ml after 18 hrs relative to basal level; type: functional; procedure, shortened: as §2
# [16] = Induction of IL13 secretion in human CD161+ CD3+ NKT cells at 10 ug/ml after 18 hrs relative to basal level; type: functional; procedure, shortened: as §2
# [17] = Induction of TNFalpha secretion in human CD161+ CD3+ NKT cells at 10 ug/ml after 18 hrs relative to basal level; type: functional; procedure, shortened: as §2
# [18] = Induction of IL4 secretion in human CD161+ CD3+ NKT cells at 10 ug/ml after 18 hrs relative to basal level; type: functional; procedure, shortened: as §2
# HeLa [19] = test: Activation of TCR in human HeLa cells overexpressing CD1d assessed as increase in CD3epsilon phosphorylation; type: cell-based; procedure, shortened: as §1
# HeLa [20] = test: Activation of TCR in human HeLa cells overexpressing CD1d assessed as increase in CREB phosphorylation; type: cell-based; procedure, shortened: as §1
# dendritic [21] = test: Activation of TCR in human immature dendritic cells assessed as increase in CREB phosphorylation; type: cell-based; procedure, shortened: as §1
# [22] = Induction of GM-CSF secretion in human CD161+ CD3+ NKT cells at 10 ug/ml after 18 hrs relative to basal level; type: functional; procedure, shortened: as §2
# Mus musculus [23] = test: Induction of IL10 secretion in BALB/c mouse serum at 2 ug, iv after 18 hrs relative to control; type: functional
# Procedure, shortened: (§3)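 BALB/c mice received an i.v. injection of 100 μl of glycolipid diluted to 20 μg/ml in saline from DMSO stock, with 1% DMSO as vehicle. Serum cytokines/chemokines were measured at 2 and 18 h after injection.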
# Mus musculus [24] = test: Induction of KC secretion in BALB/c mouse serum at 2 ug, iv after 2 hrs relative to control; type: functional; procedure, shortened: as §3
# Mus musculus [25] = test: Induction of IL3 secretion in BALB/c mouse serum at 2 ug, iv after 2 hrs relative to control; type: functional; procedure, shortened: as §3
# Mus musculus [26] = test: Induction of GM-CSF secretion in BALB/c mouse serum at 2 ug, iv after 2 hrs relative to control; type: functional; procedure, shortened: as §3
# Mus musculus [27] = test: Induction of IL12p40 secretion in BALB/c mouse serum at 2 ug, iv after 18 hrs relative to control; type: functional; procedure, shortened: as §3
# Mus musculus [28] = test: Induction of IL4 secretion in BALB/c mouse serum at 2 ug, iv after 2 hrs relative to control; type: functional; procedure, shortened: as §3
# Mus musculus [29] = test: Increase in CD8/CD4 T cell ratio in BALB/c mouse at 2 ug, iv after 72 hrs by flow cytometry; type: functional, organism-based
# Mus musculus [30] = test: Induction of IL2 secretion in BALB/c mouse serum at 2 ug, iv after 2 hrs relative to control; type: functional; procedure, shortened: as §3
# TC1 = test: Antitumor activity in TC1 cells xenografted C57BL/6 mouse assessed as suppression of tumor growth at 2 ug, iv; type: functional, cell-based
# Procedure, shortened: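 C57BL/6 mice (n = 5/group) were inoculated i.v. with TC-1 lung cancer cells. They were then treated i.v. with 2 μg glycolipid per mouse, or 100 μl of 1% DMSO, twice weekly for 4 weeks. Kaplan–Meier survival and body weight were followed, with tumor-free mice as an additional control.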
# Mus musculus [31] = test: Induction of MCP1 secretion in BALB/c mouse serum at 2 ug, iv after 2 hrs relative to control; type: functional; procedure, shortened: as §3
# Mus musculus [32] = test: Induction of MIPbeta secretion in BALB/c mouse serum at 2 ug, iv after 2 hrs relative to control; type: functional; procedure, shortened: as §3
# Mus musculus [33] = test: Induction of IL12p70 secretion in BALB/c mouse serum at 2 ug, iv after 18 hrs relative to control; type: functional; procedure, shortened: as §3
# Mus musculus [34] = test: Induction of IL13 secretion in BALB/c mouse serum at 2 ug, iv after 2 hrs relative to control; type: functional; procedure, shortened: as §3
# Mus musculus [35] = test: Induction of IL1-beta secretion in BALB/c mouse serum at 2 ug, iv after 18 hrs relative to control; type: functional; procedure, shortened: as §3
# Mus musculus [36] = test: Induction of RANTES secretion in BALB/c mouse serum at 2 ug, iv after 2 hrs relative to control; type: functional; procedure, shortened: as §3
# Mus musculus [37] = test: Induction of TNFalpha secretion in BALB/c mouse serum at 2 ug, iv after 18 hrs relative to control; type: functional; procedure, shortened: as §3
# Mus musculus [38] = test: Induction of IFN-gamma secretion in BALB/c mouse serum at 2 ug, iv after 18 hrs relative to control; type: functional; procedure, shortened: as §3
# Mus musculus [39] = test: Induction of IL6 secretion in BALB/c mouse serum at 2 ug, iv after 2 hrs relative to control; type: functional; procedure, shortened: as §3
# 4T1 = test: Antitumor activity in mouse 4T1 cells xenografted BALB/c mouse assessed as suppression of tumor growth at 2 ug, iv; type: functional, cell-based
# Procedure, shortened: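 BALB/c mice (n = 6) were inoculated s.c. with 4T1 breast cancer cells. From day 3 they were treated i.v. with glycolipid or vehicle twice weekly for 4 weeks. Tumor volume was recorded every 3 days for 1 month, and survival was monitored up to 54 days.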
SMILES,Activity [2],Activity [4],Activity [5],Activity [6],Activity [8],Activity [9],Activity [10],Activity [11],Activity [12],Activity [13],Activity [14],Activity [15],Activity [16],Activity [17],Activity [18],Activity [22],further results
CCCCCCCCCCCCCCCCCCCCCCCCCC(=O)N[C@@H](CO[C@H]1O[C@H](CO)[C@H](O)[C@H](O)[C@H]1O)[C@H](O)[C@H](O)CCCCC,1.6,1.4,1.8,1.9,1.5,1.4,1.3,2.7,1,1.8,1.5,2.1,1.8,2.2,2.7,4.7,Activity (dendritic [1]): 12; Activity (HeLa [3]): 3.3; Activity (dendritic [7]): 18.6; Activity (HeLa [19]): 5.9; Activity (HeLa [20]): 20; Activity (dendritic [21]): 49
CCCCCCCCCCCCCCCCCCCCCCCCCC(=O)N[C@@H](CO[C@H]1O[C@H](C(=O)O)[C@H](O)[C@H](O)[C@H]1O)[C@H](O)[C@H](O)CCCCCCCCCCCCCC,1.4,1.3,1.6,3.4,0.7,1.8,1.2,3.3,2.7,1,2.3,1.7,1.1,1.7,1.5,2,Activity (Mus musculus [23]): 1.5; Activity (Mus musculus [24]): 16.1; Activity (Mus musculus [25]): 10.4; Activity (Mus musculus [26]): 37.6; Activity (Mus musculus [27]): 4.4; Activity (Mus musculus [28]): 21.2; Activity (Mus musculus [29]): Active; Activity (Mus musculus [30]): 21.5; Activity (TC1): Active; Activity (Mus musculus [31]): 8; Activity (Mus musculus [32]): 1.8; Activity (Mus musculus [33]): 1.4; Activity (Mus musculus [34]): 1.7; Activity (Mus musculus [35]): 4.8; Activity (Mus musculus [36]): 2.8; Activity (Mus musculus [37]): 8.7; Activity (Mus musculus [38]): 27.5; Activity (Mus musculus [39]): 4.9; Activity (4T1): Active
